From ChEMBL document CHEMBL4052664, “Novel pyridyl nitrofuranyl isoxazolines show antibacterial activity against multiple drug resistant Staphylococcus species” (Bioorg Med Chem, 2017) come the findings set out here.

By MIC is commonly meant the lowest concentration found to suppress growth. Read a high MIC as a less susceptible organism. Broadly, the IC50 is the concentration needed to halve the response being measured. Usually MBC stands for the smallest concentration meeting the test's criterion for killing. High values mean weaker bactericidal potency, low ones greater bactericidal potency.

Experiment [1] has as its system Pseudomonas aeruginosa. In words: Antibacterial activity against Pseudomonas aeruginosa PAO1 after 20 hrs by broth micro dilution method. The note with it: PAO1, 20 h. Type of experiment: functional. The procedure, abridged: (§1)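 Broth microdilution per CLSI guidelines in Mueller Hinton Broth. Growth was read as optical density at 600 nm after 20 hours. The MIC was taken as the lowest drug concentration at which OD600 stayed below 0.10. Run in triplicate.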

In experiment [2] the test system is Staphylococcus aureus. In words: Antibacterial activity against methicillin-sensitive Staphylococcus aureus ATCC 9144 after 20 hrs by broth micro dilution method. Type of experiment: functional. The note with it: ATCC 9144, 20 h. The procedure, abridged:
as §1

In experiment [3] the test system is Klebsiella pneumoniae. In words: Antibacterial activity against Klebsiella pneumoniae NCTC 13368 after 20 hrs by broth micro dilution method. Type of experiment: functional. The note with it: NCTC 13368, 20 h. The procedure, abridged: as §1
Experiment [4] concerns Staphylococcus aureus. In words: Antibacterial activity against methicillin-resistant Staphylococcus aureus EMRSA-16 after 20 hrs by broth microdilution method. Type of experiment: functional. The note with it: EMRSA-16, 20 h. The procedure, abridged: (§2)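 Broth microdilution per CLSI guidelines in Mueller Hinton Broth. Growth read as optical density at 600 nm after 20 h. MIC taken as the lowest concentration giving OD600 below 0.10. Run in triplicate.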

In the next experiment the test system is HeLa. Put plainly: Cytotoxicity against human HeLa cells assessed as reduction in cell viability after 96 hrs by MTT assay. Type of experiment: cell-based. Put shortly: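 HeLa cells were kept in DMEM with 10% FBS, 2 mM L-glutamine, non-essential amino acids and penicillin-streptomycin at 37 °C, 5% CO2. 10,000 cells per well were plated and left 24 h. Compound was then added in triplicate for 96 h continuous exposure. MTT read-out was absorbance at 570 nm. IC50 came from dose-response analysis.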
For orientation: Formazan colour is commonly taken as a measure of viable cells.

Experiment [5] concerns Staphylococcus aureus. Put plainly: Antibacterial activity against methicillin-resistant Staphylococcus aureus EMRSA-15 after 20 hrs by broth microdilution method. Type of experiment: functional. The note with it: EMRSA-15, 20 h. The procedure, abridged: as §2
On the technique in general: Dilution methods test growth across graded concentrations, often in twofold steps.

Another experiment deals with WI-38. In words: Cytotoxicity against human WI38 cells assessed as reduction in cell viability after 96 hrs by MTT assay. The class given is cell-based. The note with it: WI-38, 96 h. Put shortly: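 WI-38 lung fibroblasts were kept in DMEM with 15% FBS, 2 mM L-glutamine, non-essential amino acids and penicillin-streptomycin at 37 °C, 5% CO2. 10,000 cells per well were plated and left 24 h. Compound was then added in triplicate for 96 h continuous exposure. MTT read-out was absorbance at 570 nm. IC50 came from dose-response fitting.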

For experiment [6], the system named is Pseudomonas aeruginosa. Put plainly: Antibacterial activity against Pseudomonas aeruginosa NCTC 13437 after 20 hrs by broth micro dilution method. The note with it: NCTC 13437, 20 h. Type of experiment: functional. The procedure, abridged: as §1
Experiment [7] has as its system Klebsiella pneumoniae. Put plainly: Antibacterial activity against Klebsiella pneumoniae M6 after 20 hrs by broth micro dilution method. Type of experiment: functional. The note with it: M6, 20 h. Put shortly:
as §1

Experiment [8] concerns Acinetobacter baumannii. Put plainly: Antibacterial activity against Acinetobacter baumannii ATCC 17978 after 20 hrs by broth micro dilution method. Type of experiment: functional. The note with it: ATCC 17978, 20 h. Put shortly: as §1
Experiment [9] deals with Acinetobacter baumannii. In words: Antibacterial activity against Acinetobacter baumannii ATCC BAA-1710 after 20 hrs by broth micro dilution method. The class given is functional. The note with it: ATCC BAA-1710, 20 h. The procedure, abridged:
as §1

In experiment [10] the test system is Staphylococcus aureus. In words: Antibacterial activity against Staphylococcus aureus BGW541 after 20 hrs by broth microdilution method. The class given is functional. The note with it: BGW541, 20 h. Put shortly: as §1
For experiment [11], the system named is Staphylococcus aureus. In words: Bacteriostatic activity against methicillin-resistant Staphylococcus aureus EMRSA-15 at 4 times MIC after 5 to 24 hrs by time kill assay. Type of experiment: functional. The procedure, abridged: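 Mueller Hinton Broth flasks (50 mL) inoculated at ~10^6 cfu/mL. Agent added at 4x MIC and shaken at 200 rpm, 37 °C. Samples taken hourly for 8 h and at 24 h. Viable counts by modified Miles-Misra dilution. Values are the average of at least three replicate experiments, SEM shown.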

Experiment [12] has as its system Staphylococcus aureus. Put plainly: Antibacterial activity against Staphylococcus aureus A1988 after 20 hrs by broth microdilution method. The class given is functional. The note with it: A1988, 20 h. The procedure, abridged:
as §1

Experiment [13] has as its system Staphylococcus aureus. Put plainly: Antibacterial activity against methicillin-resistant Staphylococcus aureus NCTC 12493 after 20 hrs by broth microdilution method. The class given is functional. The note with it: NCTC 12493, 20 h. The procedure, abridged: as §2
Experiment [14] concerns Staphylococcus aureus. In words: Antibacterial activity against Staphylococcus aureus NCTC 6571 after 20 hrs by broth microdilution method. The class given is functional. The note with it: NCTC 6571, 20 h. Put shortly: as §1
The subject of experiment [15] is Staphylococcus epidermidis. Put plainly: Antibacterial activity against Staphylococcus epidermidis ATCC 35984 after 20 hrs by broth microdilution method. The class given is functional. The note with it: RP62A. Put shortly: as §1
Experiment [16] relates to Staphylococcus aureus. In words: Ratio of MBC to MIC against methicillin-sensitive Staphylococcus aureus ATCC 9144. The class given is functional. Put shortly:
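MBC/MIC ratio from the broth microdilution MIC (Mueller Hinton Broth, OD600 <0.10 after 20 h, triplicate) and the MBC (MIC-plate wells at and above the MIC spotted on tryptic soy agar, 37 °C 24 h, no colonies). A ratio of 1 or 2 was taken as bactericidal; 4 or 16 as bacteriostatic.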

In experiment [17] the test system is Staphylococcus aureus. In words: Antibacterial activity against Staphylococcus aureus isolate 13142 after 20 hrs by broth microdilution method. The note with it: isolate 13142, 20 h. Type of experiment: functional. Put shortly: as §1
The test system of experiment [18] is Staphylococcus aureus. Put plainly: Antibacterial activity against Staphylococcus aureus NCTC 8325 after 20 hrs by broth microdilution method. The note with it: NCTC 8325, 20 h. The class given is functional. Put shortly:
as §1

Experiment [19] deals with Staphylococcus aureus. Put plainly: Bactericidal activity against methicillin-sensitive Staphylococcus aureus ATCC 9144 after 24 hrs. Type of experiment: functional. The note with it: ATCC 9144, 24 h. The procedure, abridged:
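From the MIC plate, 10ul was taken from every well at and above the MIC and spotted onto tryptic soy agar. Plates were incubated 24 h at 37 °C. The MBC was the concentration at which no colonies grew.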

Structures are written as SMILES. Converted amounts (≈) assume the structure as drawn. The source made the active and inactive calls.

As for `CC(C)(C)OC(=O)N1CCN(c2ccc(C3CC(c4ccc([N+](=O)[O-])o4)=NO3)cc2)CC1` (stereo not drawn), the minimal inhibitory concentration (MIC) with Pseudomonas aeruginosa [1] is more than 128 µg/mL; in the experiment with Staphylococcus aureus [2], 32 µg/mL (≈ 72.3 µM); against Klebsiella pneumoniae [3], more than 128 µg/mL; in the experiment with Staphylococcus aureus [4], more than 128 µg/mL; with Staphylococcus aureus [5] it was more than 128 µg/mL; with Pseudomonas aeruginosa [6] it was more than 128 µg/mL. The minimum inhibitory concentration (MIC) in the experiment with Klebsiella pneumoniae [7], in the experiment with Acinetobacter baumannii [8] and against Acinetobacter baumannii [9] was more than 128 µg/mL in each case. Also, the IC50 in the experiment with HeLa and in the experiment with WI-38 was more than 50 µM in each case.
Take `COc1ccc(CN2CCN(c3ccc(C4CC(c5ccc([N+](=O)[O-])o5)=NO4)cc3)CC2)cn1` (stereo not drawn): the minimum inhibitory concentration (MIC) against Pseudomonas aeruginosa [1] is more than 128 µg/mL; with Staphylococcus aureus [2] it was 32 µg/mL (≈ 69 µM); with Klebsiella pneumoniae [3] it was more than 128 µg/mL; with Staphylococcus aureus [4] it was 32 µg/mL (≈ 69 µM); against Staphylococcus aureus [5] it was 128 µg/mL (≈ 276 µM); with Pseudomonas aeruginosa [6], more than 128 µg/mL. Moreover, the MIC against Klebsiella pneumoniae [7], against Acinetobacter baumannii [8] and with Acinetobacter baumannii [9] was more than 128 µg/mL each time. Further, the IC50 in the experiment on HeLa and in the experiment with WI-38 was more than 50 µM throughout.
`O=[N+]([O-])c1ccc(C2=NOC(c3ccc(N4CCN(Cc5ccc(F)nc5)CC4)cc3)C2)o1` (stereo not drawn): the MIC in the experiment with Pseudomonas aeruginosa [1] is more than 128 µg/mL; against Staphylococcus aureus [2], 32 µg/mL (≈ 70.9 µM); against Klebsiella pneumoniae [3], more than 128 µg/mL; with Staphylococcus aureus [4], 16 µg/mL (≈ 35.4 µM); in the experiment on Staphylococcus aureus [5] it was 128 µg/mL (≈ 284 µM); against Pseudomonas aeruginosa [6] it was more than 128 µg/mL. In addition, the minimum inhibitory concentration (MIC) in the experiment on Klebsiella pneumoniae [7], in the experiment with Acinetobacter baumannii [8] and in the experiment on Acinetobacter baumannii [9] was more than 128 µg/mL each time. Also, the 50% inhibitory concentration (IC50) in the experiment with HeLa and in the experiment with WI-38 was more than 50 µM throughout.
For `O=[N+]([O-])c1ccc(C2=NOC(c3ccc(N4CCN(Cc5cccnc5)CC4)cc3)C2)o1` (stereo not drawn), the MIC is more than 128 µg/mL against Pseudomonas aeruginosa [1]; 16 µg/mL (≈ 36.9 µM) with Staphylococcus aureus [2]; more than 128 µg/mL against Klebsiella pneumoniae [3]; 32 µg/mL (≈ 73.8 µM) in the experiment with Staphylococcus aureus [4]; 8 µg/mL (≈ 18.5 µM) in the experiment on Staphylococcus aureus [10]; 16 µg/mL (≈ 36.9 µM) with Staphylococcus aureus [5]. The MIC against Staphylococcus aureus [12] is 8 µg/mL (≈ 18.5 µM); against Staphylococcus aureus [13], 4 to 8 µg/mL (≈ 9.23 to 18.5 µM); in the experiment with Staphylococcus aureus [14], 16 µg/mL (≈ 36.9 µM); in [15], 4 to 8 µg/mL (≈ 9.23 to 18.5 µM); with Pseudomonas aeruginosa [6], more than 128 µg/mL; with Klebsiella pneumoniae [7], more than 128 µg/mL. The MIC is 8 to 16 µg/mL (≈ 18.5 to 36.9 µM) in the experiment with Staphylococcus aureus [17], 16 µg/mL (≈ 36.9 µM) in the experiment with Staphylococcus aureus [18], more than 128 µg/mL in the experiment on Acinetobacter baumannii [8] and more than 128 µg/mL against Acinetobacter baumannii [9]. The IC50 in the experiment on HeLa and with WI-38 was more than 50 µM in each case. Further, the outcome with Staphylococcus aureus [11] was Active. Also, in the experiment on Staphylococcus aureus [16], the Ratio was 8. The minimal bactericidal concentration (MBC) with Staphylococcus aureus [19] is not below 128 µg/mL.
On to `O=[N+]([O-])c1ccc(C2=NOC(c3ccc(-c4cccnc4)cc3)C2)o1` (stereo not drawn), for which the minimal inhibitory concentration (MIC) in the experiment with Staphylococcus aureus [2] turned out to be 32 µg/mL (≈ 95.4 µM); with Staphylococcus aureus [4], 16 µg/mL (≈ 47.7 µM); with Staphylococcus aureus [5], 64 µg/mL (≈ 191 µM). Besides, the half-inhibitory concentration (IC50) in the experiment with HeLa and in the experiment on WI-38 was more than 50 µM each time.
On to `CC1(C)S[C@@H]2[C@H](NC(=O)[C@H](N)c3ccc(O)cc3)C(=O)N2[C@H]1C(=O)O` [AMOXICILLIN], for which the MIC is 0.1 to 2 µg/mL (≈ 0.274 to 5.47 µM) in the experiment on Staphylococcus aureus [2]; more than 128 µg/mL against Staphylococcus aureus [4]; 0.25 to 0.5 µg/mL (≈ 0.684 to 1.37 µM) in the experiment on Staphylococcus aureus [10]; 128 µg/mL (≈ 350 µM) against Staphylococcus aureus [5]; more than 128 µg/mL against Staphylococcus aureus [12]; more than 128 µg/mL with Staphylococcus aureus [13]. Also, the MIC against Staphylococcus aureus [14] is 0.25 µg/mL (≈ 0.684 µM); in experiment [15], 128 µg/mL (≈ 350 µM); in the experiment with Staphylococcus aureus [17] it was 0.25 µg/mL (≈ 0.684 µM); against Staphylococcus aureus [18] it was 0.25 to 0.5 µg/mL (≈ 0.684 to 1.37 µM).
For the compound `O=C(O)c1cn(C2CC2)c2cc(N3CCNCC3)c(F)cc2c1=O` [CIPROFLOXACIN], the minimum inhibitory concentration (MIC) in the experiment on Staphylococcus aureus [4] is 32 µg/mL (≈ 96.6 µM); against Staphylococcus aureus [10], 0.5 µg/mL (≈ 1.51 µM); with Staphylococcus aureus [5], 32 µg/mL (≈ 96.6 µM); in the experiment on Staphylococcus aureus [12], 0.25 µg/mL (≈ 0.754 µM); in the experiment on Staphylococcus aureus [13], 0.5 µg/mL (≈ 1.51 µM); against Staphylococcus aureus [14], 0.25 to 0.5 µg/mL (≈ 0.754 to 1.51 µM). Moreover, the minimal inhibitory concentration (MIC) in [15] was 0.125 to 0.5 µg/mL (≈ 0.377 to 1.51 µM); in the experiment on Staphylococcus aureus [17], 0.25 µg/mL (≈ 0.754 µM); against Staphylococcus aureus [18], 0.125 to 0.25 µg/mL (≈ 0.377 to 0.754 µM).
